Compound activity from PubChem.
Calb FLC: C. albicans growth modulation with fluconazole; C. albicans CaCi-2 (fluconazole-resistant clinical isolate) + fluconazole, Alamar Blue growth, 48 h; growth inhibition, % (test concentration not listed); 0.57% of 300,000 active; AID 1979;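 active = growth inhibition above about 58% in most replicates, limit read from the data, passing the limit was not always enough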;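 also: all wells also contain fluconazole at 8 µg/ml as a sub-toxic cotreatment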
MC4R antag cAMP: blocks human MC4R cAMP signaling; P32245; MC4R-expressing cells, MTII-stimulated cAMP, LANCE TR-FRET; inhibition, % at 6.5 µM; 0.48% of 360,000 active;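 active = inhibition above its plate's cutoff, the mean of tested wells on that plate plus 3 SD, cut at about 29% in these data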
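Material – human MC4R-expressing U2OS cells · Repeats – no replicates · Detection – TR-FRET with Eu-cAMP and labeled anti-cAMP, 671 nm · Times – compound 30 min, challenge 1 h, detection 1 h · Compound – single nominal compound dose of 6.5 µM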
MC4R ag barr: activates human MC4R beta-arrestin recruitment | activation, % at 8.9 µM | U2OS MC4R beta-arrestin complementation, luminescence; percent of melanotan II response, DMSO zero | 0.98% of 360,000 active;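 active = activation above a per-plate cutoff, the mean activation of sample wells on that plate plus 3 SD, cut at about 8% in these data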
TAG inh: triacylglycerol accumulation inhibition; 0.66% of 230,000 active; inhibition, % at 12.5 µM; H9c2 cells, Nile Red lipid (TAG) fluorescence; cells loaded with 200 µM oleic acid;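 active = pattern-corrected inhibition of lipid staining of at least 50% with the nuclear-stain viability signal not falling by more than 50%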
GalR3 antag: human GalR3 antagonism; O60755; HEK293 GalR3-CNG cAMP membrane potential fluorescence; galR3 body fused to GalR1 C-terminus; inhibition, % at 3 µM; 0.44% of 360,000 active; AID 651719;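 active = inhibition above the screen-wide average plus 3 SD, cut at about 13% in these data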;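 also: forskolin and galanin both at EC90 stimulate the cells; cAMP rise reported by CNG channel membrane potential dye signal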
Target sequence (O60755 1-299 limits assumed): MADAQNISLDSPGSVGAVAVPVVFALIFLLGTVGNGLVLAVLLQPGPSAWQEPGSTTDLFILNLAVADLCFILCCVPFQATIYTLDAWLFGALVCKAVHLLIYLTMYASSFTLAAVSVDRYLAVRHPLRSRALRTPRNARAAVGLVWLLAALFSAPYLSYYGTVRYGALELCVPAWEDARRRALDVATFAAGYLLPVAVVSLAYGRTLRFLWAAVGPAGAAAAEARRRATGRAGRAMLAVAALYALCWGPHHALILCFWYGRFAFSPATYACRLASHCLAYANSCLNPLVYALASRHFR
Efflux pump inh: inhibitors of Candida antifungal efflux pumps expressed in yeast | S. cerevisiae Candida pump triplex, Nile Red efflux | inhibition, % at 10 µM | 0.44% of 330,000 active | AID 485275;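 active = plate passing quality check with inhibition over a set limit, or well fluorescence over plate mean plus 4 SD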;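 also: Nile Red retained in pooled yeast measured as flow cytometry median fluorescence; higher means more Nile Red kept so more efflux inhibition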
U2OS cAMP counter: U2OS forskolin cAMP inhibition counter-screen | inhibition, % at 6.5 µM | parental U2OS, LANCE TR-FRET | 26% of 1,600 active | shares compounds with MC4R antag cAMP;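 active = mean inhibition over triplicates above the low-control well mean plus 3 SD, set per campaign, cut at about 13% in these data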;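 also: signal is single emission at 671 nm which falls as cellular cAMP rises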
MC4R antag conf: human MC4R cAMP antagonism confirmation. shares compounds with MC4R antag cAMP. MC4R-expressing cells, MTII-stimulated cAMP, TR-FRET. inhibition, % at 6.5 µM. 27% of 1,600 active. AID 602195; in the data active = inhibition above about 29%
Hits are given with their value; n = inactive; u = inconclusive; x = not tested or not shown; + = active, no number. Only some compounds are listed: those with a hit (about 2.9% of all), similar ones and a draw of the others.

SMILES	Calb FLC	MC4R antag cAMP	MC4R ag barr	TAG inh	GalR3 antag	Efflux pump inh	U2OS cAMP counter	MC4R antag conf
C[C@H]1COc2cc(NCCO)ccc2S(=O)(=O)N1	x	x	x	x	n	x	x	x
CN(c1cccnc1)c1ccc(NC(=O)Cc2cn(Cc3ccccc3)c3ccccc23)cc1Br	x	x	x	x	n	x	x	x
COc1ccc(-c2noc(CCC(=O)NCCc3cccc(C)c3)n2)cc1	n	28.9	n	x	n	n	n	n
O=C(Nc1nccs1)c1ccc(-c2ccccc2Cl)o1	u	n	n	x	n	n	x	x
COc1cc(/C=N/n2nnnc2N)ccc1OCC(N)=O	n	n	n	n	x	n	x	x
COC(=O)[C@]12CCCCC=C1N(Cc1cccc3ccccc13)C(=O)[C@H](CC(=O)N1CCCCC1)C2	x	x	x	x	n	x	x	x
CC1=NN(c2ccccc2)C(=O)/C1=C\C=C\c1ccccc1	n	n	n	n	n	n	x	x
S=C1NC[C@H](Cc2ccccc2)N1CC1CCN(CCCC2CCCC2)CC1	x	63	n	n	n	x	n	n
O=C1ON=C(c2cccc([N+](=O)[O-])c2)/C1=C/c1ccc(O)cc1	n	38	n	n	n	n	n	n
Cc1nc(-c2ccc(F)cc2)c(CC(=O)N(C)CC(=O)Nc2cccc(F)c2)s1	x	n	n	n	n	x	x	x
Cc1ccc(NC(=O)c2ccccc2[N+](=O)[O-])nc1	n	38	n	x	n	n	n	n
COc1cccc(Nc2nc(-c3sc(C)nc3C)cs2)c1	n	29	n	n	n	n	n	n
CCOC(=O)c1ccc(NC(=O)CSCC(=O)OCC(=O)c2ccccc2)cc1	n	36.4	n	x	n	n	n	n
CC(C)Cn1c(CN2CCN(c3ccccc3F)CC2)nc2c1c(=O)[nH]c(=O)n2C	n	28.6	n	n	n	n	n	n
CCOC(=O)c1sc(=S)[nH]c1C	x	42.6	n	n	n	x	n	31.0
Cc1cc(NS(=O)(=O)c2ccc(NC(=O)C(C(C)C)N3C(=O)c4ccccc4C3=O)cc2)nc(C)n1 (configuration not stated)	n	n	n	x	n	n	x	x
COc1ccc(C[C@H]2CN3C(=NC[C@@H]3C)N2CCNC(=O)CCC2CCCCC2)cc1	n	n	n	n	n	n	x	x
S=c1[nH]nc(-c2cccc(Br)c2)o1	n	45.9	n	n	n	n	15.7	n
CCn1nc(C)c(C2C(C#N)=C(N)Oc3n[nH]c(C)c32)c1C (configuration not stated)	n	31	n	x	n	n	n	n
COc1ccc(-n2c(SC3CCOC3=O)nc3ccccc32)cc1 (configuration not stated)	n	42.1	n	x	n	n	n	n
COc1cccc(C(=O)c2c[nH]c(C(=O)NCc3cccnc3)c2)c1	n	30	n	n	n	n	n	n
Cc1cc(NC(=O)NC(=O)c2ccccc2NC(=O)CN)ccc1Oc1ncc(Br)cn1	x	n	n	n	n	x	x	x
COc1ccc(CNC(=O)/C=C/c2ccco2)cc1OC	n	n	n	n	n	n	x	x
CC(C(=O)c1ccccc1)[n+]1cccc(C(N)=O)c1 (configuration not stated)	n	33.0	n	n	n	n	n	n
CCOC(=O)c1ccc(N=c2sc(C(=O)OC)cc(=O)n2-c2ccc(C(=O)OCC)cc2)cc1	n	32	n	n	x	n	n	n
COc1ccc(C(=O)CCN2CCCCCC2)cc1	n	40	n	x	n	n	15	n
COc1ccc(C(C)(NC(C)=O)c2nc(/C=C/c3ccccc3)cs2)cc1 (configuration not stated)	x	n	n	n	n	x	x	x
COc1cccc(Nc2nc(-c3sc(NC(=O)c4ccco4)nc3C)cs2)c1	n	35	n	n	n	n	n	n
CCOC(=O)C1=C(c2ccccc2)NC(=O)NC1c1ccc(O)c(OCC)c1 (configuration not stated)	n	n	n	n	n	n	x	x
